Assay results: ChEMBL document CHEMBL1151475, “Thiopurine drugs azathioprine and 6-mercaptopurine inhibit Mycobacterium paratuberculosis growth in vitro” (2008)

Key:
Mycobacterium avium [1] = assay: Antituberculosis activity against Mycobacterium avium 104 isolated from AIDS patient assessed as minimum drug level required for killing within 15 days by MGIT 960 susceptibility test; type: functional
Mycobacterium avium [2] = assay: Antituberculosis activity against Mycobacterium avium ATCC 25291 isolated from chicken assessed as minimum drug level required for inhibition by MGIT 960 susceptibility test; type: functional
Summary of the method: (§1)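 10^5 to 10^6 CFU from single-cell suspensions inoculated in duplicate into MGIT ParaTB medium with supplement and egg yolk. Drugs were at final 0.5–64.0 μg/ml, with 128.0 μg/ml added for some strains. Tubes were incubated at 37°C in MGIT 960. Inhibition is the lowest concentration giving a time to detection longer than a drug-free 1:100 inoculum control. Killing is no positive signal through 56 days.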

[3] = tested on: Mycobacterium avium subsp. paratuberculosis; assay: Antituberculosis activity against Mycobacterium paratuberculosis B244 isolated from bovine assessed as minimum drug level required for inhibition by MGIT 960 susceptibility test; type: functional; summary of the method: as §1
[4] = tested on: Mycobacterium avium subsp. paratuberculosis; assay: Antituberculosis activity against Mycobacterium paratuberculosis B238 isolated from bovine assessed as minimum drug level required for inhibition by MGIT 960 susceptibility test; type: functional; summary of the method: as §1
[5] = tested on: Mycobacterium avium subsp. paratuberculosis; assay: Antituberculosis activity against Mycobacterium paratuberculosis UCF-4 isolated from Crohn's disease patient assessed as minimum drug level required for killing after 56 days by MGIT 960 susceptibility test; type: functional; summary of the method: as §1
[6] = tested on: Mycobacterium avium subsp. paratuberculosis; assay: Antituberculosis activity against Mycobacterium paratuberculosis B213 isolated from bovine assessed as minimum drug level required for killing after 56 days by MGIT 960 susceptibility test; type: functional; summary of the method: as §1
[7] = tested on: Mycobacterium avium subsp. paratuberculosis; assay: Antituberculosis activity against Mycobacterium paratuberculosis B238 isolated from bovine assessed as minimum drug level required for killing after 56 days by MGIT 960 susceptibility test; type: functional; summary of the method: as §1
Mycolicibacterium phlei [8] = assay: Antituberculosis activity against Mycobacterium phlei ATCC 11758 assessed as minimum drug level required for inhibition by MGIT 960 susceptibility test; type: functional
Summary of the method: (§2)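 MGIT ParaTB tubes were supplemented with egg yolk and inoculated in duplicate with 10^5 to 10^6 CFU from single-cell suspensions. Thiopurines were dissolved in 0.05 M NaOH in 10 mM PBS and tested at final 0.5 to 64.0 μg/ml, with 128.0 μg/ml added for some strains. Tubes ran at 37°C in the MGIT 960. The value is the lowest concentration giving a time-to-detection longer than a drug-free 1:100 inoculum control.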

Enterococcus faecalis [9] = assay: Antituberculosis activity against Enterococcus faecalis ATCC 29212 isolated from human urine assessed as minimum drug level required for killing after 56 days by MGIT 960 susceptibility test; type: functional
Mycobacterium avium [10] = assay: Antituberculosis activity against Mycobacterium avium ATCC 25291 isolated from chicken assessed as minimum drug level required for killing within 15 days by MGIT 960 susceptibility test; type: functional
Escherichia coli [11] = assay: Antituberculosis activity against Escherichia coli ATCC 25922 clinical isolate assessed as minimum drug level required for inhibition by MGIT 960 susceptibility test; type: functional
Mycobacterium avium [12] = assay: Antituberculosis activity against Mycobacterium avium JTC981 isolated from bongo fecal sample assessed as minimum drug level required for killing within 15 days by MGIT 960 susceptibility test; type: functional, Feces
[13] = tested on: Mycobacterium avium subsp. paratuberculosis; assay: Antituberculosis activity against Mycobacterium paratuberculosis UCF-5 isolated from Crohn's disease patient assessed as minimum drug level required for inhibition by MGIT 960 susceptibility test; type: functional; summary of the method: as §1
[14] = tested on: Mycolicibacterium smegmatis; assay: Antituberculosis activity against Mycobacterium smegmatis ATCC 14468 assessed as minimum drug level required for killing after 56 days by MGIT 960 susceptibility test; type: functional; summary of the method: as §1
[15] = tested on: Mycobacterium avium subsp. paratuberculosis; assay: Antituberculosis activity against Mycobacterium paratuberculosis UCF-7 isolated from Crohn's disease patient assessed as minimum drug level required for inhibition by MGIT 960 susceptibility test; type: functional; summary of the method: as §1
[16] = tested on: Mycobacterium avium subsp. paratuberculosis; assay: Antituberculosis activity against Mycobacterium paratuberculosis B236 isolated from bovine assessed as minimum drug level required for inhibition by MGIT 960 susceptibility test; type: functional; summary of the method: as §1
[17] = tested on: Mycobacterium avium subsp. paratuberculosis; assay: Antituberculosis activity against Mycobacterium paratuberculosis B236 isolated from bovine assessed as minimum drug level required for killing after 56 days by MGIT 960 susceptibility test; type: functional; summary of the method: as §1
Mycobacterium avium [18] = assay: Antituberculosis activity against Mycobacterium avium JTC48627 isolated from bison fecal sample assessed as minimum drug level required for killing within 15 days by MGIT 960 susceptibility test; type: functional, Feces
Mycobacterium avium [19] = assay: Antituberculosis activity against Mycobacterium avium JTC48627 isolated from bison fecal sample assessed as minimum drug level required for inhibition by MGIT 960 susceptibility test; type: functional, Feces; summary of the method: as §1
[20] = tested on: Mycobacterium avium subsp. paratuberculosis; assay: Antituberculosis activity against Mycobacterium paratuberculosis UCF-7 isolated from Crohn's disease patient assessed as minimum drug level required for killing after 56 days by MGIT 960 susceptibility test; type: functional; summary of the method: as §1
Escherichia coli [21] = assay: Antituberculosis activity against Escherichia coli ATCC 25922 clinical isolate assessed as minimum drug level required for killing after 56 days by MGIT 960 susceptibility test; type: functional
Mycobacterium avium [22] = assay: Antituberculosis activity against Mycobacterium avium EPA3 isolated from water assessed as minimum drug level required for killing within 15 days by MGIT 960 susceptibility test; type: functional
Mycobacterium avium [23] = assay: Antituberculosis activity against Mycobacterium avium JTC981 isolated from bongo fecal sample assessed as minimum drug level required for inhibition by MGIT 960 susceptibility test; type: functional, Feces; summary of the method: as §1
[24] = tested on: Mycobacterium avium subsp. paratuberculosis; assay: Antituberculosis activity against Mycobacterium paratuberculosis UCF-4 isolated from Crohn's disease patient assessed as minimum drug level required for inhibition by MGIT 960 susceptibility test; type: functional; summary of the method: as §1
[25] = tested on: Mycobacterium avium subsp. paratuberculosis; assay: Antituberculosis activity against Mycobacterium paratuberculosis UCF-5 isolated from Crohn's disease patient assessed as minimum drug level required for killing after 56 days by MGIT 960 susceptibility test; type: functional; summary of the method: as §1
Mycolicibacterium phlei [26] = assay: Antituberculosis activity against Mycobacterium phlei ATCC 11758 assessed as minimum drug level required for killing after 56 days by MGIT 960 susceptibility test; type: functional
Summary of the method: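 Duplicate MGIT ParaTB tubes with egg yolk and supplement received 10^5 to 10^6 CFU and thiopurine (in 0.05 M NaOH/10 mM PBS) at final 0.5 to 64.0 μg/ml, plus 128.0 μg/ml for some strains. Tubes were incubated at 37°C in the MGIT 960. The value is the minimum concentration whose tubes never signalled positive by 56 days.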

[27] = tested on: Mycobacterium avium subsp. paratuberculosis; assay: Antituberculosis activity against Mycobacterium paratuberculosis JTC303 isolated from bovine assessed as minimum drug level required for inhibition by MGIT 960 susceptibility test; type: functional; summary of the method: as §1
[28] = tested on: Mycobacterium avium subsp. paratuberculosis; assay: Antituberculosis activity against Mycobacterium paratuberculosis B244 isolated from bovine assessed as minimum drug level required for killing after 56 days by MGIT 960 susceptibility test; type: functional; summary of the method: as §1
[29] = tested on: Mycolicibacterium smegmatis; assay: Antituberculosis activity against Mycobacterium smegmatis ATCC 14468 assessed as minimum drug level required for inhibition by MGIT 960 susceptibility test; type: functional; summary of the method: as §2
[30] = tested on: Mycobacterium avium subsp. paratuberculosis; assay: Antituberculosis activity against Mycobacterium paratuberculosis ATCC 19698 isolated from bovine assessed as lowest drug level required for killing by MGIT 960 susceptibility test; type: functional
Summary of the method: (§3)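 M. paratuberculosis ATCC 19698 at 10^6 CFU per MGIT ParaTB tube in duplicate, drugs at final 1.0–64.0 μg/ml, 37°C in MGIT 960. Inhibition is the lowest concentration whose time to detection exceeds the 1:100 diluted-inoculum solvent control. No detectable growth means the tube never signals positive through 56 days.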

[31] = tested on: Mycobacterium avium subsp. paratuberculosis; assay: Antituberculosis activity against Mycobacterium paratuberculosis UCF-8 isolated from Crohn's disease patient assessed as minimum drug level required for inhibition by MGIT 960 susceptibility test; type: functional; summary of the method: as §1
[32] = tested on: Mycobacterium avium subsp. paratuberculosis; assay: Antituberculosis activity against Mycobacterium paratuberculosis B213 isolated from bovine assessed as minimum drug level required for inhibition by MGIT 960 susceptibility test; type: functional; summary of the method: as §1
[33] = tested on: Mycobacterium avium subsp. paratuberculosis; assay: Antituberculosis activity against Mycobacterium paratuberculosis JTC303 isolated from bovine assessed as minimum drug level required for killing after 56 days by MGIT 960 susceptibility test; type: functional; summary of the method: as §1
Enterococcus faecalis [34] = assay: Antituberculosis activity against Enterococcus faecalis ATCC 29212 isolated from human urine assessed as minimum drug level required for inhibition by MGIT 960 susceptibility test; type: functional
Mycobacterium avium [35] = assay: Antituberculosis activity against Mycobacterium avium 104 isolated from AIDS patient assessed as minimum drug level required for inhibition by MGIT 960 susceptibility test; type: functional; summary of the method: as §1
Mycobacterium avium [36] = assay: Antituberculosis activity against Mycobacterium avium ATCC 35712 isolated from chicken assessed as minimum drug level required for inhibition by MGIT 960 susceptibility test; type: functional; summary of the method: as §1
Mycobacterium avium [37] = assay: Antituberculosis activity against Mycobacterium avium WSLH1544 isolated from water assessed as minimum drug level required for killing within 15 days by MGIT 960 susceptibility test; type: functional
[38] = tested on: Mycobacterium avium subsp. paratuberculosis; assay: Antituberculosis activity against Mycobacterium paratuberculosis ATCC 19698 isolated from bovine assessed as lowest drug level producing inhibition at 10^6 CFU of inoculum by agar counting method; type: functional
Summary of the method: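 ATCC 19698 at 10^6 CFU was exposed to drug (1.0–64.0 μg/ml) in MGIT ParaTB medium at 37°C. Aliquots taken at 3 and 5 days were centrifuged, resuspended in PBS and declumped with glass beads. Serial dilutions were plated in quadruplicate on 7H10/OADC/mycobactin J and counted after 8 weeks. Inhibition is the lowest concentration giving a 2 log10 (99%) CFU reduction.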

[39] = tested on: Mycobacterium avium subsp. paratuberculosis; assay: Antituberculosis activity against Mycobacterium paratuberculosis ATCC 19698 isolated from bovine assessed as minimum drug level resulting in no detectable growth at 10^6 CFU of inoculum after 56 days by MGIT 960 susceptibility test; type: functional; summary of the method: as §3
[40] = tested on: Mycobacterium avium subsp. paratuberculosis; assay: Antituberculosis activity against Mycobacterium paratuberculosis ATCC 19698 isolated from bovine assessed as lowest drug level producing inhibition at 10^6 CFU of inoculum by MGIT 960 susceptibility test; type: functional; summary of the method: as §3

Cn1cnc([N+](=O)[O-])c1Sc1ncnc2[nH]cnc12 [AZATHIOPRINE]
Activity (Mycobacterium avium [1]): >64 µg/mL
Activity (Mycobacterium avium [2]): >64 µg/mL
Activity [3]: 8 µg/mL
Activity [4]: 16 µg/mL
Activity [5]: >32 µg/mL
Activity [6]: >32 µg/mL
Activity [7]: >32 µg/mL
Activity (Mycolicibacterium phlei [8]): 2 µg/mL
Activity (Enterococcus faecalis [9]): >128 µg/mL
Activity (Mycobacterium avium [10]): >64 µg/mL
Activity (Escherichia coli [11]): >128 µg/mL
Activity (Mycobacterium avium [12]): >64 µg/mL
Activity [13]: 2 µg/mL
Activity [14]: >128 µg/mL
Activity [15]: 1 µg/mL
Activity [16]: 8 µg/mL
Activity [17]: >32 µg/mL
Activity (Mycobacterium avium [18]): >64 µg/mL
Activity (Mycobacterium avium [19]): 64 µg/mL
Activity [20]: 16 µg/mL
Activity (Escherichia coli [21]): >128 µg/mL
Activity (Mycobacterium avium [22]): >64 µg/mL
Activity (Mycobacterium avium [23]): >64 µg/mL
Activity [24]: 4 µg/mL
Activity [25]: >32 µg/mL
Activity (Mycolicibacterium phlei [26]): 32 µg/mL
Activity [27]: 2 µg/mL
Activity [28]: >32 µg/mL
Activity [29]: >128 µg/mL
Activity [30]: 16 µg/mL
Activity [31]: 2 µg/mL
Activity [32]: 8 µg/mL
Activity [33]: >32 µg/mL
Activity (Enterococcus faecalis [34]): >128 µg/mL
Activity (Mycobacterium avium [35]): >64 µg/mL
Activity (Mycobacterium avium [36]): >64 µg/mL
Activity (Mycobacterium avium [37]): >64 µg/mL

Nc1ccc(O)c(C(=O)O)c1 [MESALAMINE]
Activity [38]: >64 µg/mL
Activity [39]: >64 µg/mL
Activity [40]: >64 µg/mL

O=C(O)c1cc(/N=N/c2ccc(S(=O)(=O)Nc3ccccn3)cc2)ccc1O [SULFASALAZINE]
Activity [38]: >64 µg/mL
Activity [39]: >64 µg/mL
Activity [40]: >64 µg/mL

Nc1ccc(S(=O)(=O)Nc2ccccn2)cc1 [SULFAPYRIDINE]
Activity [38]: >64 µg/mL
Activity [39]: >64 µg/mL
Activity [40]: >64 µg/mL
